Data from ChEMBL document CHEMBL5678798 (Clin Cancer Res, 2009).
The source made the active and inactive calls. No cut-off for these calls is given here.

Assays:
MOLP-8 = experiment: Antiproliferative activity against human MOLP8 cells assessed as reduction in cell viability after 72 hrs by CellTiter-Glo assay; assay type: functional, cell-based; details: MOLP-8, 72 h
Outline: (§1)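 Cells seeded in 96-well plates, left overnight at 37°C, then exposed to a range of test concentrations for 72 h. Viability read by CellTiter-Glo luminescence; IC50 from four-parameter curve fit. Lines kept at 37°C, 5% CO2, in recommended growth medium.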

MCF7 [1] = experiment: Antiproliferative activity against human MCF7 cells assessed as reduction in cell viability after 72 hrs by CellTiter-Glo assay; assay type: functional, cell-based; details: MCF7, 72 h; outline: as §1
[2] = Antiproliferative activity against human SUPM2 cells assessed as reduction in cell viability after 72 hrs by CellTiter-Glo assay; assay type: functional, cell-based; details: SUP-M2, 72 h; outline: as §1
A549 = experiment: Antiproliferative activity against human A549 cells assessed as reduction in cell viability after 72 hrs by CellTiter-Glo assay; assay type: functional, cell-based; details: A549, 72 h; outline: as §1
[3] = Antiproliferative activity against IGF1-stimulated mouse NIH-3T3/LISN cells over expressing human IGF1R assessed as reduction in cell viability preincubated for 2 hr followed by IGF1R stimulation and measured after 72 hrs by CellTiter-Glo assay; assay type: functional, cell-based
Outline: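 NIH-3T3 overexpressing human IGF-IR, kept in DMEM/10% FBS with 500 µg/mL G418. Seeded on collagen-coated 96-well plates and allowed to adhere 24 h. Switched to serum-free medium, compound or DMSO added for 2 h, then IGF-I 30 ng/mL. Incubated 72 h at 37°C. Read by CellTiter-Glo; IC50 by four-parameter fit.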

COLO 205 = experiment: Induction of cell cycle arrest in human COLO 205 cells assessed as effect on sub-2N-DNA content at 0.03 to 10 uM incubated for 24 to 48 hrs by propidium iodide staining based flow cytometric analysis; assay type: functional; details: dose 0.03-10 µM, time lower 24.0 hrs, time upper […]
Outline: (§2)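 COLO 205, MCF-7 or NCI-H929 cells seeded in 96-well plates overnight at 37°C, then exposed to DMSO or increasing compound concentrations for 24 or 48 h. Fixed and stained with propidium iodide (Vindelov method), then analysed by flow cytometry for sub-G1, G1, S and G2-M fractions. Experiment repeated twice.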

MCF7 [4] = experiment: Induction of cell cycle arrest in human MCF7 cells assessed as decrease in cells accumulation at G2/M phase at 0.03 to 10 uM incubated for 24 to 48 hrs by propidium iodide staining based flow cytometric analysis; assay type: functional; details: dose 0.03-10 µM, time lower 24.0 hrs, time upper […]; outline: as §2
[5] = Toxicity in nu/nu CD-1 mouse xenografted with human COLO 205 cells assessed as reduction in body weight at 30 mg/kg, po administered twice daily for 21 days relative to control; assay type: organism-based; design: scale not given: the % may be the effect or the level left; details: in vivo, 504 h, time 21 day
TGF-beta receptor type-1 = TGF-beta receptor type-1 (Homo sapiens, UniProt P36897); experiment: Inhibition of ALK5 (unknown origin)
Aurora kinase A = Aurora kinase A (Homo sapiens, UniProt O14965); experiment: Inhibition of Aurora A (unknown origin)
Outline: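 In-house kinase panel assay with conditions developed and optimized for this kinase. Aurora A was assayed in the presence of its accessory protein TPX2. IC50 was determined.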

[6] = target: Protein kinase C theta type (Homo sapiens, UniProt Q04759); experiment: Inhibition of PKCtheta (unknown origin)
[7] = target: Dual specificity protein kinase CLK2 (Homo sapiens) (UniProt P49760); experiment: Inhibition of N-terminal GST-tagged recombinant human CLK2 (138 to end residues) expressed in baculovirus infected Sf21 cells at 0.3 uM by filter binding assay relative to control
Outline: (§3)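 Outsourced single-concentration screen in a commercial panel of 233 protein kinases, run as radiometric filter-binding activity assays. Test agent was tested at 0.3 or 3 µmol/L, as given in each line, from a 10 mmol/L DMSO stock. Activity is expressed as percent inhibition relative to control.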

[8] = target: Ephrin type-A receptor 5 (Homo sapiens) (UniProt P54756); experiment: Inhibition of N-terminal His6-tagged human EphA5 expressed in baculovirus infected Sf21 cells at 0.3 uM by filter binding assay relative to control; outline: as §3
[9] = target: Homeodomain-interacting protein kinase 3 (Homo sapiens) (UniProt Q9H422); experiment: Inhibition of N-terminal 6His-tagged recombinant human HIPK3 (161 to 562 residues) expressed in baculovirus infected Sf21 cells at 0.3 uM by filter binding assay relative to control; outline: as §3
[10] = target: Serine/threonine-protein kinase Nek3 (Homo sapiens) (UniProt P51956); experiment: Inhibition of N-terminal 6His-tagged recombinant full length human NEK3 expressed in baculovirus infected Sf21 cells at 0.3 uM by filter binding assay relative to control
Outline: (§4)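 KinaseProfiler panel of 233 kinases: radiometric filter-binding activity assays with compound at 0.3 or 3 µmol/L. Read-out is percent inhibition.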

[11] = target: Tyrosine-protein kinase Blk (Mus musculus) (UniProt P16277); experiment: Inhibition of N-terminal His6-tagged recombinant full-length mouse Blk expressed in baculovirus infected Sf21 cells at 3 uM by filter binding assay relative to control; outline: as §3
[12] = target: Serine/threonine-protein kinase BRSK1 (Homo sapiens) (UniProt Q8TDC3); experiment: Inhibition of N-terminal 6His-tagged recombinant human BrSK1 (2 to end residues) expressed in baculovirus infected Sf21 cells at 3 uM by filter binding assay relative to control; outline: as §3
[13] = target: Serine/threonine-protein kinase 17A (Homo sapiens) (UniProt Q9UEE5); experiment: Inhibition of N-terminal 6His-tagged recombinant full-length human DRAK1 expressed in baculovirus infected Sf21 cells at 3 uM by filter binding assay relative to control; outline: as §4
[14] = target: Fibroblast growth factor receptor 3 (Homo sapiens) (UniProt P22607); experiment: Inhibition of N-terminal His6-tagged recombinant human FGFR3 (447 to 761 residues) expressed in Sf21 cells at 3 uM by filter binding assay relative to control
[15] = target: Serine/threonine-protein kinase PAK 4 (Homo sapiens) (UniProt O96013); experiment: Inhibition of N-terminal His6/C-terminal GST-tagged recombinant human PAK4 (295 to end residues) expressed in baculovirus infected Sf21 cells at 3 uM by filter binding assay relative to control
[16] = target: Serine/threonine-protein kinase PAK 6 (Homo sapiens) (UniProt Q9NQU5); experiment: Inhibition of N-terminal His6-tagged recombinant human PAK6 (382 to end residues) expressed in Sf21 cells at 3 uM by filter binding assay relative to control
[17] = target: cGMP-dependent protein kinase 1 (Homo sapiens) (UniProt Q13976); experiment: Inhibition of N-terminal 6His-tagged recombinant full-length human PKG1beta expressed in baculovirus infected Sf21 cells at 3 uM by filter binding assay relative to control; outline: as §4
[18] = target: Protein-tyrosine kinase 2-beta (Homo sapiens) (UniProt Q14289); experiment: Inhibition of N-Terminal His6-tagged recombinant full-length human Pyk2 expressed in baculovirus infected Sf21 cells at 3 uM by filter binding assay relative to control; outline: as §4
[19] = target: Insulin receptor (Mus musculus) (UniProt P15208); details: CD-1, dose 30.0 mg/kg, route po, time 21.0 day

Sequence of Serine/threonine-protein kinase BRSK1 (Homo sapiens) (Q8TDC3 whole entry): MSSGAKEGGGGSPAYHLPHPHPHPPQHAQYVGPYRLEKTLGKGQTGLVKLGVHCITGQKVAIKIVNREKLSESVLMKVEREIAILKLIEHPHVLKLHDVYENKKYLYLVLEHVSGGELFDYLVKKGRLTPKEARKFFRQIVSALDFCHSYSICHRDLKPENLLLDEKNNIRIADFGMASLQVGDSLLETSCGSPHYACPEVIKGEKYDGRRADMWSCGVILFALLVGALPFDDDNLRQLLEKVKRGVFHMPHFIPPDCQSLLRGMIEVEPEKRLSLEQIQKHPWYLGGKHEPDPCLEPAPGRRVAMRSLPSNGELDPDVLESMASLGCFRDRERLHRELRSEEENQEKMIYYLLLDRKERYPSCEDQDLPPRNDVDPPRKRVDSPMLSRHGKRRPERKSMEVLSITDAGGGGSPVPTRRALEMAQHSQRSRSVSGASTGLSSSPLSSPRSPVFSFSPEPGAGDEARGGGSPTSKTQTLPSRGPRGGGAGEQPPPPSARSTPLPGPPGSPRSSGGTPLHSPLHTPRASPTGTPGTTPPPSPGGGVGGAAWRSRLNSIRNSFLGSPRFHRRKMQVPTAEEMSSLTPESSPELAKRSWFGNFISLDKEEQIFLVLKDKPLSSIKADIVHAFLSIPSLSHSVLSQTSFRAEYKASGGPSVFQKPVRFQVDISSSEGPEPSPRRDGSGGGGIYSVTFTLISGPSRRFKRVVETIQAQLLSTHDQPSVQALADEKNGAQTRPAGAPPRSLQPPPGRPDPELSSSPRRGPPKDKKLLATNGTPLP
Sequence of Tyrosine-protein kinase Blk (Mus musculus) (P16277 whole entry): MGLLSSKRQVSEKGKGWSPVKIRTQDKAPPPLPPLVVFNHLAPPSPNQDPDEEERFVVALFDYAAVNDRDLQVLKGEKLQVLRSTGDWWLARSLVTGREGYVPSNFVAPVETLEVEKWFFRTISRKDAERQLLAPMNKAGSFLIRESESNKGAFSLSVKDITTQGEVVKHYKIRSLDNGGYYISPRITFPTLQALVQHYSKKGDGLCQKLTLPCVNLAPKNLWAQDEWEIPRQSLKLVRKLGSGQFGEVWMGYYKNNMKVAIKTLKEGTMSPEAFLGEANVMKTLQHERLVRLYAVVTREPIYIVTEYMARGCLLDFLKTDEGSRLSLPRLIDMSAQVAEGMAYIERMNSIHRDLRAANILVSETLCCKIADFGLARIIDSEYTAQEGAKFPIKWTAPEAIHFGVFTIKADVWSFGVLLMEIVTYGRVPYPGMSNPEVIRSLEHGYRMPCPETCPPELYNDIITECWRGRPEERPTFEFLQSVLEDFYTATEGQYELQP
Sequence of Aurora kinase A (O14965 whole entry): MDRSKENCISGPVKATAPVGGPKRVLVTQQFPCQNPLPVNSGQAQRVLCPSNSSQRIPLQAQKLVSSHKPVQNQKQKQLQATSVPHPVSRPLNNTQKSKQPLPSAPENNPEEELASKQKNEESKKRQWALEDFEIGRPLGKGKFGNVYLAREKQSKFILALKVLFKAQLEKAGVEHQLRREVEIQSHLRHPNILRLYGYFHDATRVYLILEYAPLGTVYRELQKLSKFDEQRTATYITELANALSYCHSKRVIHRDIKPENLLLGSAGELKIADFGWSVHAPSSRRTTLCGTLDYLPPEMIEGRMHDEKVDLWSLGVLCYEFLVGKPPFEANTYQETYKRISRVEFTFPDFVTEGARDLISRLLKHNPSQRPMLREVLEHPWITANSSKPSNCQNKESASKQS
Sequence of Homeodomain-interacting protein kinase 3 (Homo sapiens) (Q9H422 whole entry, looked up, the tested form may be a part): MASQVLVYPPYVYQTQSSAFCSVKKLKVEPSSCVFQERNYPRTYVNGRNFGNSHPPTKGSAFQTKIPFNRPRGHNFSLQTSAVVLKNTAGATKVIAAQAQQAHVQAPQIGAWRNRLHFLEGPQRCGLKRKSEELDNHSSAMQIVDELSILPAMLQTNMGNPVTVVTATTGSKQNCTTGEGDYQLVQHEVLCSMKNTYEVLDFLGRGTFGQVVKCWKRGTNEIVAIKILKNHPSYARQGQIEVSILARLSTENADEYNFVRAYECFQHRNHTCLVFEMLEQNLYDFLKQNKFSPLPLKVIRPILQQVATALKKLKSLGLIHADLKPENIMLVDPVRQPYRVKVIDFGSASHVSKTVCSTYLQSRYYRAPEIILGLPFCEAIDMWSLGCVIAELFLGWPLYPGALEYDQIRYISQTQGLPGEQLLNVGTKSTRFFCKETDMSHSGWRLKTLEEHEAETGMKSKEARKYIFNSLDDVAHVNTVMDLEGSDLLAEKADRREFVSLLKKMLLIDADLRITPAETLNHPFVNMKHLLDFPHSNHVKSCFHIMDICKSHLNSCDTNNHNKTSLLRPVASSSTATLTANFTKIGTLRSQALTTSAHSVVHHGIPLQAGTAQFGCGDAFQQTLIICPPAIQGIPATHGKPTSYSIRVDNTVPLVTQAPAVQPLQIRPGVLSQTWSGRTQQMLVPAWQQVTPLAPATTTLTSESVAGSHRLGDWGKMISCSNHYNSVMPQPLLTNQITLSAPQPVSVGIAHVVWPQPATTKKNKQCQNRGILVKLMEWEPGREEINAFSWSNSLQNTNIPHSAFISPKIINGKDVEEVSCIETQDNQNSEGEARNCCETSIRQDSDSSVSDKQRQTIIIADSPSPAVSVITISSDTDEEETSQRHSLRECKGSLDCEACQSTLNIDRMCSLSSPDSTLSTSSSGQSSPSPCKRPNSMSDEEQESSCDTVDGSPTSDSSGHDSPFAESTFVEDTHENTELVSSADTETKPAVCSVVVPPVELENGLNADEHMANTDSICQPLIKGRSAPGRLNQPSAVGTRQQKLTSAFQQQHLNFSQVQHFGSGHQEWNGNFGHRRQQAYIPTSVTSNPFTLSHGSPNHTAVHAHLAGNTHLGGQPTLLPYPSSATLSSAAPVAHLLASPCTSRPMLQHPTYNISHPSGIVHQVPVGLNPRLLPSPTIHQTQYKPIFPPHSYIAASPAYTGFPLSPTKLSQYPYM
Sequence of Ephrin type-A receptor 5 (Homo sapiens) (P54756 whole entry, the tested form may be a part): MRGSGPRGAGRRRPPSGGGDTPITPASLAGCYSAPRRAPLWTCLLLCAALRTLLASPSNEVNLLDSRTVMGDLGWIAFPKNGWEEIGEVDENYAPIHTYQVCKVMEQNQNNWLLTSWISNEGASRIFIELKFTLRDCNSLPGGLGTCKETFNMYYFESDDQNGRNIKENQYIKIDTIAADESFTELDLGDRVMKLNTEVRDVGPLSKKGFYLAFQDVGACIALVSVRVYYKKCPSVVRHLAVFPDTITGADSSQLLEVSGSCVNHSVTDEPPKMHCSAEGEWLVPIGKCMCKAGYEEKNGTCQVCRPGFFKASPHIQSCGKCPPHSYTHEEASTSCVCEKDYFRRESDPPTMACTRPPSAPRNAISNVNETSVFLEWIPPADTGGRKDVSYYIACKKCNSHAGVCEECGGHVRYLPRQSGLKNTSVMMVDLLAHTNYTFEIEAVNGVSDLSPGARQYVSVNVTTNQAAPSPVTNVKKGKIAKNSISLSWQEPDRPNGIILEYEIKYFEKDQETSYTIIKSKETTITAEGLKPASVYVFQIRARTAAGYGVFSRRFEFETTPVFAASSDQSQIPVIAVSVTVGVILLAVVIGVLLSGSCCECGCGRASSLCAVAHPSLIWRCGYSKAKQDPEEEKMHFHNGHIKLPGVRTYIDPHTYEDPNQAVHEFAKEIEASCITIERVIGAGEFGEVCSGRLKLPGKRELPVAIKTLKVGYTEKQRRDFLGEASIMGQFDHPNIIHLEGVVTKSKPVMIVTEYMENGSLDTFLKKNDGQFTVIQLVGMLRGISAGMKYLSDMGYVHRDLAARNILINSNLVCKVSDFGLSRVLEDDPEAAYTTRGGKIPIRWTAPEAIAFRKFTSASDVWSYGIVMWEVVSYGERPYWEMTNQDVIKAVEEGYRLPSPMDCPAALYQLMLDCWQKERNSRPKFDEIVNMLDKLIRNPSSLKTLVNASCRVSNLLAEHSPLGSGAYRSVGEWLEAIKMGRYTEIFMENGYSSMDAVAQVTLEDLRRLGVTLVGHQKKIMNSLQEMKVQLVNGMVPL
Sequence of Protein-tyrosine kinase 2-beta (Homo sapiens) (Q14289 whole entry, looked up): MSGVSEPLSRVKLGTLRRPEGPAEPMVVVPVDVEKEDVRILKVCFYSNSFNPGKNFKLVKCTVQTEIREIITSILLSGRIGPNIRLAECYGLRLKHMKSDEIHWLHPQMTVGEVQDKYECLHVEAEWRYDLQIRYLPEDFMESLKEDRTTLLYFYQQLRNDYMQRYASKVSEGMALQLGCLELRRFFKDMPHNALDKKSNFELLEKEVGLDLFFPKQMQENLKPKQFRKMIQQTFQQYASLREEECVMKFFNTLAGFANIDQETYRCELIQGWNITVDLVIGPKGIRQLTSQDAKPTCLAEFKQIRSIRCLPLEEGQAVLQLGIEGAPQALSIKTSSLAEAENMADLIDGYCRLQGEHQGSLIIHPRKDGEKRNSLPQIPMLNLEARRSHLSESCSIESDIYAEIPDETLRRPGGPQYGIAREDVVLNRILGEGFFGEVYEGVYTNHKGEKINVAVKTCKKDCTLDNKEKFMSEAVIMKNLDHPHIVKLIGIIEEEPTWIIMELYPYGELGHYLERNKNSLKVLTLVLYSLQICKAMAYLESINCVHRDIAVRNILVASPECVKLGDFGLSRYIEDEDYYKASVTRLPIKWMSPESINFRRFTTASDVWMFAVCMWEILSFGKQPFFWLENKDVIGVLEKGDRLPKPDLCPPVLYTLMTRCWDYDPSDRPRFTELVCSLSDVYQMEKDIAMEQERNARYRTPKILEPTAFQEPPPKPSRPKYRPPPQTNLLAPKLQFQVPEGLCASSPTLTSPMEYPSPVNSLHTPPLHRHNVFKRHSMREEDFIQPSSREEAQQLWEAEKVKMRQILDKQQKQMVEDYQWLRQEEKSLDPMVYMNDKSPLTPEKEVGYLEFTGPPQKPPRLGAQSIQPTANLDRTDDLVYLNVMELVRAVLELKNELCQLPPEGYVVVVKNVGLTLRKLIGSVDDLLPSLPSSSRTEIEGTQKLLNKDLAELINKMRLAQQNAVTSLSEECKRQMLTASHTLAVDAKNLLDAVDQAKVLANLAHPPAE

CCc1cc(Nc2nccc(-c3c(-c4ccc(OC)c(C(=O)Nc5c(F)cccc5F)c4)nc4ccccn34)n2)c(OC)cc1N1CCC(N2CCN(S(C)(=O)=O)CC2)CC1
IC50 (MOLP-8): 96 nM
IC50 (MCF7 [1]): 137 nM
IC50 [2]: > 30000 nM
IC50 (A549): > 20000 nM
IC50 [3]: 60 nM
Activity (COLO 205): inactive
Activity (MCF7 [4]): Active
Activity [5]: > 20%
IC50 (TGF-beta receptor type-1): > 10000 nM
IC50 (Aurora kinase A): > 8000 nM
IC50 [6]: > 10000 nM
inhibition [7]: 0%
inhibition [8]: 11%
inhibition [9]: 1%
inhibition [10]: 1%
inhibition [11]: 22%
inhibition [12]: 24%
inhibition [13]: 10%
inhibition [14]: 25%
inhibition [15]: 0%
inhibition [16]: 0%
inhibition [17]: 32%
inhibition [18]: 24%
inhibition [19]: inactive
